Laboratory results taken from ChEMBL document CHEMBL1240409, “Design, synthesis and evaluation of (E)-alpha-benzylthio chalcones as novel inhibitors of BCR-ABL kinase” (Bioorg Med Chem, 2010).

Columns and labels:
K562 = assay: Growth inhibition of human K562 cells expressing p210Bcr/Abl after 96 hrs by trypan blue exclusion assay; format: functional, cell-based; conditions: K562, 96 h
Method in brief: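 K562 cells were kept in RPMI with 10% FBS and penicillin–streptomycin at 37 °C under 5% CO2. Cells were seeded at 1 × 10^5 cells/mL with a range of compound concentrations, using DMSO as the negative control. After 96 h, viability was counted by Trypan blue exclusion and expressed as percent of DMSO control to derive GI50.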

DU-145 = assay: Growth inhibition of human DU145 cells after 96 hrs by trypan blue exclusion assay; format: functional; conditions: DU-145, 96 h

Compound	GI50 (K562) [µM]	GI50 (DU-145) [µM]
CSc1ccc(/C=C(\C(=O)c2ccc(Cl)cc2)S(=O)(=O)Cc2ccc(Cl)cc2)cc1	1	10
COc1ccc(S/C(=C/c2ccc(C)s2)C(=O)c2ccc(Cl)cc2)cc1	50	50
O=C(/C(=C\c1ccc(O)c([N+](=O)[O-])c1)SCc1ccc(Br)cc1)c1ccc(O)cc1O	50	> 100
Cc1ccc(S/C(=C/c2ccc(C)s2)C(=O)c2ccc(Br)cc2)cc1	50	> 100
O=C(/C(=C\c1ccc(I)cc1)Sc1ccc(Br)cc1)c1ccc(Br)cc1	1	1
CN(C)c1ccc(/C=C(\C(=O)c2ccc(Cl)cc2)S(=O)(=O)c2ccc(Br)cc2)cc1	50	> 100
COc1ccc(/C=C(/SCc2ccc(Cl)cc2)C(=O)c2ccc(Cl)cc2)cc1O	1	
O=C(/C(=C\c1ccc[nH]1)SCc1ccc(Cl)cc1)c1ccc(Cl)cc1	10	10
O=C(/C(=C\c1ccc(O)c([N+](=O)[O-])c1)SCc1ccc(Br)cc1)c1ccc(C(F)(F)F)cc1	1	10
COc1ccccc1/C=C(/SCc1ccc(Cl)cc1)C(=O)c1ccc(Br)cc1	10	1
CN(C)c1ccc(/C=C(/Sc2ccccc2Br)C(=O)c2ccc(Br)cc2)cc1	> 100	> 100
CCOc1ccc(/C=C(\C(=O)c2ccc(Cl)cc2)S(=O)(=O)c2ccc(C)cc2)cc1OC	1	1
COc1cc(OC)c(/C=C(/SCc2ccc(F)cc2)C(=O)c2ccc(Br)cc2)c(OC)c1	1	1
O=C(/C(=C\c1ccc(F)c([N+](=O)[O-])c1)SCc1ccc(Br)cc1)c1ccc(Cl)c([N+](=O)[O-])c1	> 100	> 100
O=C(/C(=C\c1ccc(Br)cc1)SCc1ccc(Cl)cc1)c1ccc(Cl)cc1	1	1
Cc1ccc(C)c(/C=C(/SCc2ccc(F)cc2)C(=O)c2ccc(Br)cc2)c1	50	1
Cc1ccc(S(=O)(=O)/C(=C/c2c[nH]c3ccccc23)C(=O)c2ccc(Br)cc2)cc1	10	10
CN(C)c1ccc(/C=C(/SCc2ccc(Cl)cc2)C(=O)c2ccc([N+](=O)[O-])cc2)cc1	50	> 100
COc1ccc(/C=C(/Sc2ccc(F)cc2)C(=O)c2ccc(OC)cc2)cc1	1	25
COc1ccc(/C=C(/Sc2ccc(C)cc2)C(=O)c2ccc(Cl)cc2)cc1O	1	1
O=C(/C(=C\c1ccc(O)c([N+](=O)[O-])c1)SCc1ccc(Br)cc1)c1ccc(Cl)cc1Cl	1	10
O=C(/C(=C\c1ccc(O)cc1)SCc1ccc(Cl)cc1)c1ccc(Cl)cc1	1	10
Cc1ccc(CS(=O)(=O)/C(=C/c2cc(C)ccc2C)C(=O)c2ccc(Cl)cc2)cc1	1	1
O=C(/C(=C\c1ccc(Cl)cc1)Sc1ccc(Cl)cc1)c1ccc(Cl)cc1	1	1
CSc1ccc(/C=C(/Sc2ccc(C)cc2)C(=O)c2ccc(Br)cc2)cc1	1	50

Compound	GI50 (K562) [µM]	GI50 (DU-145) [µM]
Cc1ccc(S/C(=C/c2cc(C)cc(C)c2)C(=O)c2ccc(Cl)cc2)cc1	25	50
O=C(/C(=C\c1c(O)cc(O)cc1O)SCc1ccc(Cl)c(Cl)c1)c1ccc(Cl)cc1	25	25
O=C(/C(=C\c1c[nH]c2ccc(Br)cc12)SCc1ccc(F)cc1)c1ccc(Cl)cc1	1	50
O=C(/C(=C\c1ccc(Cl)cc1)S(=O)(=O)c1ccc(Br)cc1)c1ccc(Br)cc1	50	50
O=C(O)c1ccc(C(=O)/C(=C\c2ccc(O)c([N+](=O)[O-])c2)SCc2ccc(F)cc2)cc1	50	> 100
O=C(/C(=C\c1ccc(OC(F)(F)F)cc1)Sc1ccc(Br)cc1)c1ccc(Br)cc1	1	10
CCOc1ccc(/C=C(/SCc2ccc(C)cc2)C(=O)c2ccc(Cl)cc2)cc1OC	25	25
COc1ccc(/C=C(/SCc2ccc(Cl)cc2)C(=O)c2ccc(Cl)cc2)cc1	1	10
Cc1ccc(C)c(/C=C(\C(=O)c2ccc(Cl)cc2)S(=O)(=O)Cc2ccc(Cl)cc2)c1	10	10
COc1ccccc1/C=C(\C(=O)c1ccc([N+](=O)[O-])cc1)S(=O)(=O)Cc1ccc(Cl)cc1	10	10
O=C(O)c1cc(/C=C(/Sc2ccc(Br)cc2)C(=O)c2c(F)c(F)c(F)c(F)c2F)ccc1O	25	25
Cc1cc(C)cc(/C=C(/SCc2ccc(F)cc2)C(=O)c2ccc(Br)cc2)c1	1	10
COc1ccccc1/C=C(/SCc1ccc(Cl)c(Cl)c1)C(=O)c1ccc(Cl)cc1	10	10
COc1ccc(/C=C(/Sc2ccccc2Cl)C(=O)c2ccc(Cl)cc2)c(OC)c1OC	1	10
O=C(/C(=C\c1c(O)cc(O)cc1O)S(=O)(=O)c1ccccc1Br)c1ccc(Cl)cc1	50	50
COc1ccccc1/C=C(\C(=O)c1ccc(Cl)cc1)S(=O)(=O)Cc1ccc(Cl)cc1	25	25
O=C(/C(=C\c1ccc(F)cc1C(F)(F)F)S(=O)(=O)Cc1ccc(Cl)c(Cl)c1)c1ccc(Cl)cc1	1	1
Cc1ccc(/C=C(/SCc2ccc(F)cc2)C(=O)c2ccc(Cl)cc2)s1	> 100	> 100
O=C(/C(=C\c1ccc(F)c([N+](=O)[O-])c1)SCc1ccc(F)cc1)c1ccc(SCc2ccc(F)cc2)c([N+](=O)[O-])c1	1	25
CN(C)c1ccc(/C=C(/SCc2ccc(Br)cc2)C(=O)c2ccc(C(=O)O)cc2)cc1	50	50
Cc1ccc(CS/C(=C/c2ccc(O)cc2)C(=O)c2ccc(Cl)cc2)cc1	1	10
COc1ccc(/C=C(\C(=O)c2ccc(Br)cc2)S(=O)(=O)Cc2ccc(F)cc2)cc1	25	25
CN(C)c1ccc(/C=C(\C(=O)c2ccc(Br)cc2)S(=O)(=O)Cc2ccc(F)cc2)cc1	50	50
COc1ccccc1/C=C(/SCc1ccc(Cl)cc1)C(=O)c1ccc([N+](=O)[O-])cc1	1	10
Cc1ccc(/C=C(\C(=O)c2ccc(Cl)cc2)S(=O)(=O)Cc2ccc(F)cc2)s1	50	50

Compound	GI50 (K562) [µM]	GI50 (DU-145) [µM]
O=C(/C(=C\c1ccc(Oc2ccccc2)cc1)SCc1ccccc1Cl)c1ccc(Cl)cc1	1	1
COc1cc(OC)c(/C=C(/SCc2ccc(F)cc2)C(=O)c2ccc(Cl)cc2)c(OC)c1	10	10
COc1ccc(C(=O)/C(=C\c2ccc(Cl)cc2)Sc2ccc(F)cc2)cc1	> 100	> 100
Cc1cc(C)cc(/C=C(/SCc2ccc(Br)cc2)C(=O)c2ccccc2Cl)c1	10	10
O=C(/C(=C\c1ccc(OCc2ccccc2)cc1)S(=O)(=O)Cc1ccc(Cl)cc1)c1ccc(Cl)cc1	1	1
O=C(/C(=C\c1ccc([N+](=O)[O-])c(O)c1)SCc1ccc(Br)cc1)c1ccc(Br)cc1	1	10
COc1ccc(C(=O)C(=Cc2ccc(Br)cc2)S(=O)(=O)Cc2ccc(Br)cc2)cc1	1	1
O=C(/C(=C\c1ccc(Br)cc1)Sc1ccccc1Br)c1ccc(Br)cc1	8	1
O=C(/C(=C\c1ccc(OCc2ccccc2)cc1)SCc1cccc(Cl)c1)c1ccc(Br)cc1	1	1
Cc1ccc(S/C(=C/c2ccc(Cl)cc2)C(=O)c2ccc(Cl)cc2)cc1	1	10
CCOc1cc(/C=C(\SCc2ccc(Cl)cc2Cl)C(=O)c2ccc(Cl)cc2)ccc1O	1	10
CN(C)c1ccc(/C=C(/SCc2ccc(F)cc2)C(=O)c2ccc(Br)cc2)cc1	1	50
Cc1ccsc1/C=C(/SCc1ccc(Cl)cc1)C(=O)c1ccc(Br)cc1	25	25
COc1ccsc1/C=C(\C(=O)c1ccc(Br)cc1)S(=O)(=O)Cc1ccc(Cl)cc1	25	50
O=C(/C(=C\c1ccc(F)c([N+](=O)[O-])c1)SCc1ccc(Br)cc1)c1ccc(C(F)(F)F)cc1	1	
COc1ccccc1/C=C(/SCc1ccc(F)cc1)C(=O)c1ccc(Cl)cc1	1	10
COc1cc(OC)c(/C=C(\C(=O)c2ccc(Br)cc2)S(=O)(=O)c2ccc(Br)cc2)c(OC)c1	> 100	> 100
COc1ccc(S/C(=C/c2ccc(Br)cc2)C(=O)c2ccc(Br)cc2)cc1	6	20
Nc1ccc(/C=C(/SCc2ccc(F)cc2)C(=O)c2ccc(C(=O)O)cc2)cc1[N+](=O)[O-]	10	10
Cc1ccc(S/C(=C/c2ccc(F)c(C)c2)C(=O)c2ccc(Br)cc2)cc1	1	25
Cc1cc(C)cc(/C=C(\C(=O)c2ccc(Cl)cc2)S(=O)(=O)c2ccc(Br)cc2)c1	10	10
O=C(/C(=C\c1ccc(I)cc1)S(=O)(=O)c1ccc(Br)cc1)c1ccc(Br)cc1	9	1
O=C(/C(=C\c1ccc(F)c([N+](=O)[O-])c1)Sc1ccc(Cl)cc1)c1ccc(Cl)cc1	10	
COc1cccc(OC)c1/C=C(\C(=O)c1ccc(Br)cc1)S(=O)(=O)c1ccc(Br)cc1		10
O=C(/C(=C\c1ccc(F)cc1)Sc1ccc(Br)cc1)c1ccc(Br)cc1	1	
